Assay [1] concerns MDA-MB-435. The assay can be described thus: Induction of apoptosis in human MDA-MB-435 cells assessed as change in nuclear morphology at 50 nM by fluorescence microscopy. The assay is classed as functional, cell-based. Put shortly:
(§1)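 MDA-MB-435 cells plated in DFCI-1 medium at (3-5) × 10^4 cells/35-mm dish and attached 24 h (37 °C, 6.5% CO2). Treated 48 h, then attached cells were examined by fluorescence microscopy for nuclear shrinkage and chromatin condensation or fragmentation. 50 nM paclitaxel served as positive control.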

Assay [2] concerns MDA-MB-231. The assay can be described thus: Cytotoxicity against human MDA-MB-231 cells by SRB assay. The assay is classed as functional, cell-based. Put shortly:
(§2)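 Cells washed in PBS, resuspended in DFCI-1 medium and seeded in triplicate at 4000/0.2 mL/well. After 24 h attachment (37 °C, 6.5% CO2), cells got 0.1–40.0 μM compound (DMSO below 0.2% final; DMSO controls) for 48 h. Cells were then PBS-washed and SRB-stained, and dye was redissolved in 10 mM Tris·HCl and read at 550 nm. IC50 taken as 50% reduction of relative cell number.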
A general note: In SRB staining, fixed cells bind dye roughly in proportion to their protein.

The test system of assay [3] is MDA-MB-435. The assay can be described thus: Cytotoxicity against human MDA-MB-435 cells at 2.3 uM treated for 24 hrs and subsequently cultured in drug-free medium for 96 hrs by SRB assay. The assay is classed as functional, cell-based. Put shortly: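 MDA-MB-435 cells in DFCI-1 medium, seeded in triplicate at 4000/well and attached 24 h at 37 °C. Exposed to 2.3 μM compound for 24 h at 37 °C, then cultured in drug-free DFCI-1 medium for 96 h. Viability read by SRB staining with absorbance at 550 nm.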

Assay [4] has as its system MDA-MB-435. The assay can be described thus: Cytotoxicity against human MDA-MB-435 cells by SRB assay. The format is functional, cell-based. A digest of the protocol:
as §2

Assay [5] relates to MDA-MB-435. The assay can be described thus: Induction of apoptosis in human MDA-MB-435 cells assessed as change in nuclear morphology at 2.3 uM by fluorescence microscopy. The assay is classed as functional, cell-based. Put shortly:
as §1

Assay [6] concerns MDA-MB-435. The assay can be described thus: Cytotoxicity against human MDA-MB-435 cells assessed as change from polarized to spherical cellular morphology by SRB assay. The assay is classed as functional, cell-based.
In assay [7] the test system is MDA-MB-231. The assay can be described thus: Cytotoxicity against human MDA-MB-231 cells assessed as change from polarized to spherical cellular morphology by SRB assay. The format is functional, cell-based.
Assay [8] is described as follows: Cytotoxicity against human 70N cells by SRB assay. The assay is classed as cell-based. A digest of the protocol: as §2

Calls of active or inactive are those of the source. The rule behind the calls is not given here.

On to `CC(=O)O[C@H]1C(=O)[C@@]2(C)[C@H]([C@H](OC(=O)c3ccccc3)[C@]3(O)C[C@H](OC(=O)[C@H](O)[C@@H](NC(=O)c4ccccc4)c4ccccc4)C(C)=C1C3(C)C)[C@]1(OC(C)=O)CO[C@@H]1C[C@@H]2O`, for which, in the assay on MDA-MB-435 [1], the outcome was Active.

The IC50 is the midpoint of a concentration-inhibition curve. Low readings indicate greater potency in that assay, high ones weaker potency in that assay. As for `CC1=C2CC[C@]3(C)[C@H](CC=C4[C@@H]5CC(C)(C)CC[C@@H]5C(=O)[C@H](O)[C@]43C)[C@@]2(C)C=C(O)C1=O` [REMANGILONE A], the IC50 turned out to be 6.6 µM in the assay with MDA-MB-231 [2], 8.5 µM in the assay with MDA-MB-435 [4] and 40.5 µM in assay [8]. Also, the outcome in the assay on MDA-MB-435 [3], with MDA-MB-435 [5], with MDA-MB-435 [6] and in the assay on MDA-MB-231 [7] was Active.
